Results published in ChEMBL document CHEMBL1126064, “Enzymatic synthesis and comparative biological evaluation of a phosphonate analogue of the lipid A precursor” (1992).

Columns and labels:
[1] = biological target: T1, Ornithine decarboxylase (Mus musculus) (UniProt P00860); assay: Compound was evaluated for the stimulation of Ornithine decarboxylase (ODC) activity in murine macrophagelike cell line RAW264 as a parameter for macrophage stimulation, and the pyrogenicity test in rabbits at a concentration of 0.1 ug/ml
T1 sequence (whole entry): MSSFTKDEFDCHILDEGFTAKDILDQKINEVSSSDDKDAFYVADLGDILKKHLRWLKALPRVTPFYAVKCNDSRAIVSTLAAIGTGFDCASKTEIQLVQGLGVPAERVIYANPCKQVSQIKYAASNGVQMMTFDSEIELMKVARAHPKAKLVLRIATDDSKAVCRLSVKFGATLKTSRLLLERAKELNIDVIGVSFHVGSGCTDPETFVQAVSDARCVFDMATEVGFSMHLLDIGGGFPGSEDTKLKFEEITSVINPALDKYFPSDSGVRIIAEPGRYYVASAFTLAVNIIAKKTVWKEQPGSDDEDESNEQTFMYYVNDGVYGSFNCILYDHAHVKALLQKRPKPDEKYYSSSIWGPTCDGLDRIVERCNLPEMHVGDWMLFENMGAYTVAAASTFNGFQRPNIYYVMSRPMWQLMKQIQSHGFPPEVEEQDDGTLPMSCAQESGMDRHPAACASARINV
Method in brief: (§1)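 RAW-264 cells at 5.5 × 10^5 cells/mL in serum-free DMEM-H21 with 15 mM HEPES and 1 mM pyruvate, held overnight at 37 °C/5% CO2. Murine γ-IFN (2000 units/mL) and test material in pyrogen-free water then added for 4 h. Cells were lysed by sonication, and ODC in the supernatant was assayed with [3H]-L-ornithine plus 1 mM L-ornithine stock, 60 min at 37 °C. LPS 5 ng/mL served as internal standard.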

Oryctolagus cuniculus [2] = assay: Increase in temperature of three rabbits treatment with the compound at a dose of 1 ug/kg.; format: functional
Oryctolagus cuniculus [3] = assay: Increase in temperature of three rabbits treatment with the compound at a dose of 50 ug/kg.; format: functional
[4] = biological target: T1, Ornithine decarboxylase (Mus musculus); assay: Compound was evaluated for the stimulation of Ornithine decarboxylase (ODC) activity in murine macrophagelike cell line RAW264 as a parameter for macrophage stimulation, and the pyrogenicity test in rabbits at a concentration of 2 ug/ml; method in brief: as §1
[5] = biological target: T1, Ornithine decarboxylase (Mus musculus); assay: Compound was evaluated for the stimulation of Ornithine decarboxylase (ODC) activity in murine macrophagelike cell line RAW264 as a parameter for macrophage stimulation, and the pyrogenicity test in rabbits at a concentration of 0.5 ug/ml; method in brief: as §1
[6] = Endotoxic activity determined by limulus amoebocyte lysate (LAL) assay
[7] = biological target: T1, Ornithine decarboxylase (Mus musculus); assay: Compound was evaluated for the stimulation of Ornithine decarboxylase (ODC) activity in murine macrophagelike cell line RAW264 as a parameter for macrophage stimulation, and the pyrogenicity test in rabbits at a concentration of 0.02 ug/ml; method in brief: as §1
[8] = biological target: T1, Ornithine decarboxylase (Mus musculus); assay: Compound was evaluated for the stimulation of Ornithine decarboxylase (ODC) activity in murine macrophagelike cell line RAW264 as a parameter for macrophage stimulation, and the pyrogenicity test in rabbits at a concentration of 10 ug/ml; method in brief: as §1

Row | Compound | Stimulation [1] | increase in temperature (Oryctolagus cuniculus [2]) | increase in temperature (Oryctolagus cuniculus [3]) | Stimulation [4] | Stimulation [5] | EU [6] | Stimulation [7] | Stimulation [8]
1 | CCCCCCCCCCCC(O)CC(=O)N[C@@H]1C(OCC2OC(OP(=O)(O)O)[C@@H](NC(=O)CC(O)CCCCCCCCCCC)C(OC(=O)CC(O)CCCCCCCCCCC)[C@@H]2O)OC(CO)[C@@H](O)C1OC(=O)CC(O)CCCCCCCCCCC (stereo partly specified) | 30% | 2.1 | 5.95 | 98% | 60% | 80000 g⁻¹ | 2% | 97%
2 | CCCCCCCCCCCC(O)CC(=O)N[C@@H]1C(OCC2OC(P(=O)(O)O)[C@@H](NC(=O)CC(O)CCCCCCCCCCC)C(OC(=O)CC(O)CCCCCCCCCCC)[C@@H]2O)OC(CO)[C@@H](O)C1OC(=O)CC(O)CCCCCCCCCCC (stereo partly specified) [PHOSPHONATE ANALOGUE OF LIPID A] | 20% | 2.1 | 6.6 | 75% | 70% | 30000 g⁻¹ | 5% | 84%
